Screening data as filed in PubChem.
Only some compounds are listed: those with a hit (about 2.6% of all), similar ones and a draw of the others.
ASAP1 GAP inh: inhibitors of human ASAP1 ArfGAP activity; Q9ULH1; ASAP1-stimulated ARF1 GTP hydrolysis, GDP FP detection; inhibition, % at 16.5 µM; actives 0.19% (n = 360,000); in the data active = inhibition above about 25%;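 also: 0% = vehicle with enzyme and substrate and 100% = no enzyme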
Target sequence (Q9ULH1 325-724 limits assumed): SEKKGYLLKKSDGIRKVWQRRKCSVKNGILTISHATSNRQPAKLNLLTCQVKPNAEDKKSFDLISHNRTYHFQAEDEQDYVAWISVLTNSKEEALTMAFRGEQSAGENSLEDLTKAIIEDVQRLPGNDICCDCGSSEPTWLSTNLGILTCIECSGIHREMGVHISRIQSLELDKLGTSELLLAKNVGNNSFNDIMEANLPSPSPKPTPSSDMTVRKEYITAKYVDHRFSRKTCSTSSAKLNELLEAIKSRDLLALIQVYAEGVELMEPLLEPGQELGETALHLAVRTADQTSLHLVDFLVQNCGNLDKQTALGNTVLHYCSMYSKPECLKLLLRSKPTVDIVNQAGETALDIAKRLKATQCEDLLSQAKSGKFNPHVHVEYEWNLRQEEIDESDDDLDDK
VIM-2 inhibitor: inhibitors of Pseudomonas aeruginosa VIM-2 metallo-beta-lactamase. AID 1527. actives 0.89% (n = 290,000). purified VIM-2, nitrocefin hydrolysis, epi-absorbance fluorescence. inhibition, % at 5.6 µM;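 active = inhibition above the mean of all tested compounds plus 3 SD, cutoff set per screening run, cut at about 7.5% in these data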;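 also: red hydrolysis product quenches plate fluorescence so inhibitors raise well fluorescence; 0% = enzyme with DMSO and 100% = DMSO without enzyme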
ARFGAP1 inhibitor: rat ARFGAP1 inhibition | inhibition, % at 16.5 µM | AID 651572 | actives 0.26% (n = 360,000) | Q62848 | Arfgap1-stimulated ARF1 GTP hydrolysis, GDP FP detection;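 active = inhibition above a per-plate limit, mean inhibition of low control wells plus 3 SD, cut at about 25% in these data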;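 also: 0% = DMSO wells with enzyme and 100% = wells lacking Arfgap1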
Target sequence (Q62848 1-136 limits assumed): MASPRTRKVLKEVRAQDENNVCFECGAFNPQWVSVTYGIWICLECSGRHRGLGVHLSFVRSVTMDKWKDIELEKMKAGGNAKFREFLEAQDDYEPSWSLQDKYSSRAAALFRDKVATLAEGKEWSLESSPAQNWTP
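System: truncated rat Arfgap1 GAP domain / Benchmarks: high control wells lacking Arfgap1, low control full reaction with DMSO / Times: compound-enzyme preincubation 20 min, reaction 120 min, detection 60 min, 25 °C / Repeats: one replicate per compound / Also added: human ARF1(Δ1-17)-GTP substrate / Measured by: Tracer-displacement fluorescence polarization with EDTA stop, 620/688 nm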
IMP-1 inh: blocks Pseudomonas aeruginosa IMP-1 metallo-beta-lactamase. purified IMP-1, nitrocefin hydrolysis, epi-absorbance fluorescence. inhibition, % at 5.6 µM. actives 0.45% (n = 290,000);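 active = inhibition above the mean plus 3 SD of all compounds in the same screening run, cut at about 4.5% in these data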;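 also: 0% = IMP-1 with DMSO and 100% = DMSO wells lacking enzyme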
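Assay system: purified recombinant IMP-1 beta-lactamase. Input: IMP-1 0.2 nM before substrate addition. Buffer or medium: Zinc- and detergent-supplemented HEPES buffer, pH 7.1. Schedule: 25 °C, 15 min preincubation, 25 min reaction. Signal: Epi-absorbance fluorescence, 480 nm excitation, 530 nm emission. Evaluation: percent inhibition from optical density relative to buffer-blank wells.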
PHOSPHO1 inh: blocks human PHOSPHO1 phosphatase activity; Q8TCT1; recombinant PHOSPHO1, absorbance phosphatase assay; inhibition, % at 13.3 µM; actives 1.1% (n = 290,000); in the data active = inhibition above about 60%
Calb FLC: C. albicans growth modulation with fluconazole | C. albicans CaCi-2 + fluconazole, Alamar Blue growth, 48 h | actives 0.57% (n = 300,000) | AID 1979 | growth inhibition, % (test concentration not listed);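 active = growth inhibition above about 58% in most replicates, limit read from the data, passing the limit was not always enough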;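 also: all wells also contain fluconazole at 8 µg/ml as a sub-toxic cotreatment; 0% = median of DMSO wells and 100% = median of geldanamycin control wells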
ASAP1 GAP conf: ASAP1 inhibition confirmed | shares compounds with ASAP1 GAP inh | ASAP1-stimulated Arf1 GTPase, GDP fluorescence polarization | inhibition, % at 16.5 µM | actives 37% (n = 620) | AID 624431;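 active = mean inhibition over triplicates exceeds the hit threshold derived for the earlier primary screening run, cut at about 25% in these data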
An asterisk follows results filed as active; nt = not tested or not shown.

SMILES	ASAP1 GAP inh	VIM-2 inhibitor	ARFGAP1 inhibitor	IMP-1 inh	PHOSPHO1 inh	Calb FLC	ASAP1 GAP conf
C[C@H](O)[C@@H]1C(=O)N2CCc3c([nH]c4c(-c5ccc6c(c5)OCO6)cccc34)[C@@H]2C[C@@H]1N(C)C(=O)Nc1ccccc1	29*	nt	-3	nt	nt	nt	20
COc1ccc(-c2oc3c(c2C#CC(C)(C)O)C(OC)CCC3)cc1 (configuration not stated)	-4	nt	1	nt	nt	nt	nt
O=C(Nc1ccc(N2CCCC2=O)cc1)c1cccc(F)c1	4	0	1	-1	0	0	nt
CCOc1ccc(Br)cc1S(=O)(=O)Nc1ccc(C(=O)OCC(=O)N(C)c2ccccc2)cc1	26*	-2	0	-2	-10	4	10
Cn1c(N)c(C(C[N+](=O)[O-])c2ccccc2Cl)c(=O)n(C)c1=O (configuration not stated)	56*	nt	11	nt	nt	-5	4
CCOc1ccc(S(=O)(=O)N(CCO)CCO)cc1-c1nc2c(C(C)(C)C)nn(C)c2c(=O)[nH]1	22	3	-3	0	-12	16	nt
COc1ccc(C)c2sc(N(CCN(C)C)C(=O)/C=C/c3cccs3)nc12	14	1	19	1	54	-21	nt
Fc1ccc2nc(-c3ccc(CN4CCC5(CC4)CNc4ccccc45)cc3)c(-c3ccccc3)nc2c1	6	nt	17	nt	nt	nt	nt
O=C(N/N=C/c1cccnc1)c1cc2c(ccc3ccccc32)o1	28*	-2	25	-2	-22	12	55*
O=C(CNC(=O)c1ccc(F)cc1)Nc1ccccc1C(F)(F)F	25*	-3	-11	-3	14	-1	1
O=C(COc1ccc(/C=N/NC(=O)c2ccncc2)cc1)Nc1cccc([N+](=O)[O-])c1	29*	0	7	-1	32	-6	8
CCOC(=O)C1=C(CSc2nc(-c3ccccc3)ccc2C#N)OC(N)=C(C#N)C1c1ccccc1 (configuration not stated)	27*	-4	5	-1	56	9	16
COc1ccccc1NC(=O)Cn1nnc(-c2ccccc2NC(=O)c2ccco2)n1	28*	0	-2	-1	31	0	4
COc1ccc(C(C)=O)cc1COC(=O)c1ccc2c(c1)OCCO2	28*	nt	-3	nt	nt	nt	8
CC(=O)C1=C(C)NC(SCC(N)=O)=C(C#N)C1CC(C)C (configuration not stated)	9	-3	0	-2	-3	13	nt
CNC(=O)C(=O)Nc1ccc2c(c1)N(S(=O)(=O)c1cccs1)CCC2	29*	nt	2	nt	nt	5	5
S=c1[nH]nc(Cc2cccc3ccccc23)o1	2	3	-8	-2	-2	-5	nt
CSc1ccc(Cn2c(C)c(C(=O)NCc3ccc(F)cc3)sc2=O)cc1	21	nt	-5	nt	nt	nt	nt
Cc1ccc(S(=O)(=O)c2c(N)n(CCCO)c3nc4ccccc4nc23)cc1	20	-1	25	-5	18	3	nt
O=[N+]([O-])c1cc(C(F)(F)F)ccc1NCCc1c[nH]c2ccc(O)cc12	26*	2	3	-2	3	27	12
N#Cc1c(N2CCCC2)nc(N)c2c(N)nc(N3CCCC3)cc12	27*	-5	12	-1	-7	43	8
C=CCN=C1NC(c2ccc(F)cc2)C(C(=O)OC)=C(C)N1Cc1ccccc1C(F)(F)F (configuration not stated)	25*	nt	9	nt	nt	nt	-2
COc1cc2c(cc1OC)CN(CC(=O)Nc1ccc(C)cc1)CC2	7	-1	6	1	-16	2	nt
O=c1c(=Nc2ccccc2O)c(=O)c2ccccc12	28*	0	9	-3	30	-23	8
CCc1ccc(CNC(=O)c2cc3c(C)nc4ccccc4c3o2)cc1	-9	-4	-4	-3	14	0	nt
SMILES	ASAP1 GAP inh	VIM-2 inhibitor	ARFGAP1 inhibitor	IMP-1 inh	PHOSPHO1 inh	Calb FLC	ASAP1 GAP conf
COCCNc1nc2nonc2nc1N1CCC(N(C)C)C1 (configuration not stated)	10	-4	3	-4	56	-5	nt
O=C(CNC(=O)c1ccccc1O)N/N=C/c1cc(Br)ccc1OC(=O)/C=C/c1ccco1	26*	-4	21	-4	9	-16	19
N#Cc1c(-c2cccc(Br)c2)cc(-c2cccnc2)nc1N	28*	-3	-1	-1	-13	56	24
Oc1ccccc1-c1nc(NCc2ccco2)c2ccccc2n1	0	-2	-11	-4	24	-15	nt
O=C(CSc1nnc(NC(=O)c2ccc(F)cc2F)s1)NC1CCCC1	-1	3	-2	-2	26	-7	nt
C[C@@H]1ON(C)[C@H]2C[C@H]3c4[nH]c5c(-c6ccc(Cl)cc6)cccc5c4CCN3C(=O)[C@@H]12	9	nt	-1	nt	nt	nt	nt
CCO[C@H]1OC(C(=O)Nc2ccccc2)=C[C@@H](c2csc3ccccc23)[C@@H]1CCCO	25*	-2	16	-4	30	27	19
O=C(COC(=O)C1CC(=O)N(Cc2ccco2)C1)c1ccc(OC(=O)c2ccco2)cc1 (configuration not stated)	28*	-2	-2	-1	13	1	4
CCCOc1cc2c(C#N)c(N3CCCC3)nc(N)c2c(N)n1	36*	nt	7	nt	nt	-2	17
O=C(CC(C(=O)c1ccccc1)c1ccccc1)c1ccccc1 (configuration not stated)	3	nt	-3	nt	nt	nt	nt
COC(=O)c1cccc(Nc2nc(-c3ccncc3)nc3ccccc23)c1	28*	3	0	0	11	0	57*
CC1CC(C)CN(C(=O)c2cccc(N3C(=O)c4ccccc4C3=O)c2)C1 (configuration not stated)	25*	nt	-6	nt	nt	nt	8
COc1ccccc1NC(=S)NCc1ccc2c(c1)cc(C)n2C	6	-1	11	-3	11	-28	nt
CCOC(=O)C(C(=O)Nc1cccc(C)n1)C1CCCCC1 (configuration not stated)	26*	-4	16	-5	-5	-7	8
COc1cc(C2N(Cc3ccccc3)CCN2Cc2ccccc2)ccc1OC(C)=O	11	2	4	-2	25	3	nt
CCOC(=O)C1(Cc2cccc(OC)c2)CCCN(C(=O)c2cc(C)[nH]n2)C1 (configuration not stated)	3	0	10	-1	12	1	nt
Cc1ccc(/C=N/NC(=O)CCCOc2ccc(Cl)cc2Cl)cc1[N+](=O)[O-]	50*	-2	22	-5	17	8	37*
CCN(CC)C(=O)c1ncn2c1C(=O)N[C@@H](C)C2	-5	nt	11	nt	nt	nt	nt
COc1ccc2cc3c(N)nn(C(=O)c4ccc(Cl)c([N+](=O)[O-])c4)c3nc2c1	73*	0	0	0	-13	11	118*
